The test system of series [1] is L1210. Put plainly: Cytotoxicity against mouse L1210 cell line. It is filed as cell-based. Also noted: Activity: concentration or dose not given beside the values. Particulars: for IC50: Mus musculus, L1210; for Activity: mouse, l1210. Put shortly: (§1)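 Cells grown at 37 °C under 5% CO2 in medium with 2 mM L-glutamine, penicillin, streptomycin and 20% heat-inactivated horse serum. Drug in DMSO (0.5% final) added to exponentially growing cells seeded at 0.8 × 10^5 cells/mL. Coulter counting in quadruplicate at 48 h (L1210) or 96 h (HT-29). IC50 from probit of % growth inhibition versus log dose; four independent runs in triplicate.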

In series [2] the test system is HT-29. Put plainly: Cytotoxicity against human HT29 cell line. Type of series: cell-based. In a few lines:
as §1

Series [3] relates to L1210. Put plainly: Cell cycle arrest in mouse L1210 cell line by accumulation at G2/M phase at 1 uM after 24 hrs. It is filed as functional. Put shortly: (§2)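 L1210 cells in RPMI 1640 with 2 mM L-glutamine, penicillin, streptomycin and 20% heat-inactivated horse serum, 5% CO2, 37 °C, exposed to several drug concentrations. Cells fixed in 70% ethanol, washed, stained 30 min at room temperature with propidium iodide plus RNAse in PBS, then flow cytometry. Read-out is percentage of cells in each cycle phase after 24 h exposure.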

The test system of series [4] is L1210. The experiment in a line: Cell cycle arrest in mouse L1210 cell line by accumulation at G2/M phase at 5 uM after 24 hrs. Type of series: functional. Put shortly: as §2
Series [5] in a line: Effect on DNA sequence recognition assessed by DNase I footprinting assay. Type of series: functional.
The species named for series [6] is Homo sapiens. The experiment in a line: Inhibition of topoisomerase 2 assessed by DNA cleavage complex formation assay. In a few lines: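 Cleavage complex formed on pYRG plasmid DNA by human topoisomerase II purified from placenta. Linear DNA product quantified by densitometry relative to ellipticine.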
Series [7] deals with L1210. The experiment in a line: Cell cycle arrest in mouse L1210 cell line by accumulation at 8N phase at 5 uM after 24 hrs. Type of series: functional. In a few lines:
as §2

The subject of series [8] is L1210. Put plainly: Cell cycle arrest in mouse L1210 cell line by accumulation at 8N phase at 20 uM after 24 hrs. Type of series: functional. In a few lines:
as §2

In series [9] the test system is L1210. Put plainly: Cell cycle arrest in mouse L1210 cell line by accumulation at G2 phase at 1 uM after 24 hrs. Type of series: functional. Put shortly:
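L1210 cells grown in RPMI 1640 with 2 mM L-glutamine, penicillin, streptomycin and 20% heat-inactivated horse serum at 37 °C, 5% CO2, then drug-exposed (methods 21 h; footnote 24 h). Ethanol (70%) fixed, then washed. Stained 30 min at room temperature in PBS with […] RNase and propidium iodide. Flow cytometry gives % cells in each cycle phase.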

Structures are written as SMILES. Calls of active or inactive are those of the source. The rule behind the calls is not given here.

Broadly, the IC50 is the concentration that inhibits the measured activity by half. With `Cc1c2c(c(CCCCC(=O)O)c3c1Oc1ccccc1O3)C(=O)OC2`, the results for the IC50 in [1] and in series [2] were 89 µM and > 10 µM, respectively.

`CCCCCCCCc1c2c(c(C)c3c1C(=O)OC3)Oc1ccccc1O2`: the IC50 in series [1] and in series [2] was > 10 µM throughout.

`CCCCc1c2c(c(C)c3c1Oc1ccccc1O3)C(=O)OC2`: the half-inhibitory concentration (IC50) in [1] was > 100 µM; in series [2] it was 17.7 µM.

Turning to `COc1cccc2c1C(=O)c1c(O)c3c(c(O)c1C2=O)C[C@@](O)(C(=O)CO)C[C@@H]3O[C@H]1C[C@H](N)[C@H](O)[C@H](C)O1` [DOXORUBICIN], the Activity in series [3] worked out at 86%. For the same compound, the 50% inhibitory concentration (IC50) in series [1] is 0.029 µM; in [2] it was 0.48 µM.

For the compound `Cc1c2c(c(C)c3cnccc13)Oc1ccccc1O2`, the values for the IC50 in [1] and in series [2] were 1.2 µM and 22.1 µM, respectively.

On to `Cc1c2c(c(CCCCCN)c3c1Oc1ccccc1O3)C(=O)OC2`, for which the results for the IC50 in series [1] and in [2] were 12.8 µM and 5.7 µM, respectively.

Consider `Cc1c2c(c(CCCCCC#N)c3c1C(=O)OC3)Oc1ccccc1O2`, for which the IC50 in [1] and in [2] was > 10 µM in each case.

For the compound `CCCCCc1c2c(c(C)c3c1C(=O)OC3)Oc1ccccc1O2`, the Activity in [4] and in series [7] was 80% in each case. The outcome in series [5] and in series [6] was inactive. Also, the figures for the IC50 in series [1] and in [2] were 1.8 µM and 0.12 µM, respectively.

For `CNCCCCc1c2c(c(C)c3c1C(=O)OC3)Oc1ccccc1O2`, the Activity in [4] and in series [7] was 86% in each case. In addition, the half-inhibitory concentration (IC50) in series [1] is 2.4 µM; in series [2], 0.54 µM.

Turning to `CCCCCCc1c2c(c(CCCCCC)c3c1Oc1ccccc1O3)C(=O)OC2`, the 50% inhibitory concentration (IC50) in series [1] and in [2] was > 10 µM each time.

The compound `CCCCCCCc1c2c(c(C)c3c1C(=O)OC3)Oc1ccccc1O2` registered an Activity in series [8] of 70%. Moreover, the 50% inhibitory concentration (IC50) in [1] is 3.9 µM; in series [2], 1.9 µM.

Consider `Cc1c2c(c(CCCCCC(=O)O)c3c1Oc1ccccc1O3)C(=O)OC2`, for which the 50% inhibitory concentration (IC50) in series [1] and in series [2] was > 10 µM throughout.

Regarding `CCCc1c2c(c(C)c3c1C(=O)OC3)Oc1ccccc1O2`, the concentration for half-maximal inhibition (IC50) in [1] and in series [2] was > 10 µM throughout. Also, in series [1], the Activity is reported as 111%.

Turning to `CCCc1c2c(c(C)c3c1Oc1ccccc1O3)C(=O)OC2`, in [1], the half-inhibitory concentration (IC50) was > 10 µM and the Activity is 115%. Also, in [2], the half-inhibitory concentration (IC50) was > 10 µM.

`Cc1c2ccncc2c(C)c2c1[nH]c1ccccc12` [ELLIPTECINE]: the half-maximal inhibitory concentration (IC50) is 0.19 µM in [1] and 14.9 µM in series [2]. Moreover, the Activity in [9] is 50%.

Regarding `CCCCCCCc1c2c(c(C)c3c1Oc1ccccc1O3)C(=O)OC2`, the IC50 was > 10 µM in series [1] and 21.8 µM in [2].

For the compound `Cc1c2c(c(CC(C)CC(C)(C)C)c3c1C(=O)OC3)Oc1ccccc1O2` (stereo not drawn), the IC50 in series [1] and in [2] was > 10 µM in each case. Also, the Activity in [1] is on record as 70%.

In the case of `CCCCCCc1c2c(c(C)c3c1Oc1ccccc1O3)C(=O)OC2`, in series [1], the IC50 is > 10 µM and the Activity was 118.3%. This compound displayed an IC50 in [2] of 18.2 µM.

Take `CCCCCc1c2c(c(C)c3c1Oc1ccccc1O3)C(=O)OC2`: the Activity in series [4] and in series [7] was 35% each time. The concentration for half-maximal inhibition (IC50) in series [1] is 7.2 µM; in series [2], 9.2 µM.

For `CC1OC(=O)C2=C1Oc1ccccc1O2` (stereo not drawn), the IC50 in series [1] and in series [2] was > 10 µM each time.

Take `CCCCCCc1c2c(c(C)c3c1C(=O)OC3)Oc1ccccc1O2`: the Activity in [4] and in series [7] was 86% throughout. Further, the half-inhibitory concentration (IC50) amounted to 2 µM in series [1] and 0.38 µM in series [2].

Consider `Cc1c2c(c(CCCCC#N)c3c1Oc1ccccc1O3)C(=O)OC2`, for which the half-maximal inhibitory concentration (IC50) was 77 µM in series [1] and 24.1 µM in series [2].

On to `CCCCCc1c2c(c(C)c3c1C(=O)OC3)Oc1ccc(OC)cc1O2`, for which, in series [1], the IC50 is > 10 µM and the Activity is reported as 78%. The half-maximal inhibitory concentration (IC50) in [2] was > 10 µM.

Regarding `CCCCCCCCc1c2c(c(C)c3c1Oc1ccccc1O3)C(=O)OC2`, the IC50 in series [1] and in [2] was > 10 µM in each case.

In the case of `CCCCCc1c2c(c(C)c3c1Oc1cc(OC)ccc1O3)C(=O)OC2`, in [1], the half-inhibitory concentration (IC50) was > 10 µM and the Activity was found to be 70%. In addition, the IC50 in series [2] was > 10 µM.

As for `CCCCCCc1c2c(c(C)c3c1C(=O)SC3)Oc1ccccc1O2`, the IC50 in series [1] amounted to 19 µM; in series [2], 34.5 µM.

`Cc1c2c(c(CCCCCC#N)c3c1Oc1ccccc1O3)C(=O)OC2`: the result in [6] was inactive. Also, the figures for the IC50 in [1] and in [2] were 0.54 µM and 0.12 µM, respectively. The Activity in series [7] is 88%.

As to `CCc1c2c(c(C)c3c1C(=O)OC3)Oc1ccccc1O2`, the half-maximal inhibitory concentration (IC50) in [1] and in [2] was > 10 µM in each case.

As for `CCc1c2c(c(C)c3c1Oc1ccccc1O3)C(=O)OC2`, the IC50 in [1] and in series [2] was > 10 µM throughout.

Consider `Cc1c2c(c(C)c3c1Oc1ccccc1O3)C(=O)OC2`, for which the IC50 in series [1] and in series [2] was > 100 µM in each case.

`Cc1c2c(c(CC(C)CC(C)(C)C)c3c1Oc1ccccc1O3)C(=O)OC2` (stereo not drawn): the IC50 is 13.5 µM in series [1] and > 10 µM in series [2].

The values above are taken from ChEMBL document CHEMBL1139834, “Synthesis and structure-activity relationships of new benzodioxinic lactones as potential anticancer drugs” (J Med Chem, 2007).
